The values that follow come from ChEMBL document CHEMBL1132197, “Stereospecific synthesis, structure-activity relationship, and oral bioavailability of tetrahydropyrimidin-2-one HIV protease inhibitors” (J Med Chem, 1999).

One may read the Cmax as the peak of the concentration-time curve. A word on the IC90: it is the concentration at which the effect reaches the 90% level. The low end stands for greater potency, the high end for weaker potency. By Ki is commonly meant a dissociation constant, usually derived from enzyme kinetics or from competition with a known ligand. A high value points to a looser hold on the target.

A short description of data set [1]: The maximum plasma concentration (Cmax) is the observed peak plasma concentration after an oral dose on rat. In kind it is ADME, organism-based. Also on record: route oral. The method in brief:
(§1)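 Rats dosed orally in groups at 10 mg/kg, in a formulation of propylene glycol, poly(ethylene glycol) 400 and water. Cmax is the observed peak plasma concentration after the oral dose.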

The subject of a further data set is MT2. Briefly: Antiviral activity by measuring its effect on the accumulation of viral RNA transcripts on infection of MT-2 cells with HIV-1 RF. In kind it is functional. As to conditions: Homo sapiens. The method in brief:
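Viral RNA transcript accumulation read 3 days after HIV-1 RF infection of MT-2 cells. IC90 is the concentration cutting viral RNA by 90% versus an untreated infected culture. TC50 came from MTT dye reduction in uninfected MT-2 cultures grown 3 days with compound.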

Data set [2] deals with Human immunodeficiency virus type 1 protease (Human immunodeficiency virus 1, UniProt Q72874). Briefly: Inhibition constant of HIV protease inhibitors. The method in brief:
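HIV protease (HIVPR) inhibition constant was determined by monitoring cleavage of a fluorescent peptide substrate, with products separated and quantified by HPLC.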

Data set [3] can be described thus: The maximum plasma concentration (Cmax) is the observed peak plasma concentration after an oral dose on rat. In kind it is ADME, organism-based. Also on record: route oral. A digest of the protocol:
as §1

Data set [4] in a line: The maximum plasma concentration (Cmax) is the observed peak plasma concentration after an oral dose on dog. In kind it is ADME, organism-based, Canis lupus familiaris. Details: route oral.

SMILES strings stand for the structures.

Compound `O=C1N(Cc2cccc(-c3cc[nH]n3)c2)[C@H](CCc2ccccc2)[C@@H](O)[C@@H](Cc2ccccc2)N1Cc1cccc(-c2cc[nH]n2)c1` showed a Cmax in data set [1] of 160 nM. Moreover, the 90% effect level in the data set with MT2 (IC90) was put at 22 nM. This compound returned a Ki in data set [2] of 0.1 nM.
For `O=C1N(Cc2cccc(O)c2)[C@H](Cc2ccccc2)[C@H](O)[C@@H](O)[C@@H](Cc2ccccc2)N1Cc1cccc(O)c1`, in the data set on MT2, the IC90 came out at 54 nM. Moreover, in data set [3], the concentration peaked (Cmax) at 810 nM.
Taken in the same sequence, the figures for `O=C1N(Cc2cccc(CO)c2)[C@H](Cc2ccccc2)[C@H](O)[C@@H](O)[C@@H](Cc2ccccc2)N1Cc1cccc(CO)c1` were 38 nM and 830 nM.
In data set [1], `O=C1N(Cc2cccc(CO)c2)[C@H](CCc2ccccc2)[C@@H](O)[C@@H](Cc2ccccc2)N1Cc1cccc(CO)c1` returned a Cmax of 240 nM. This compound also registered an IC90 with MT2 of 109 nM.
`CC(=O)c1cccc(CN2C(=O)N(Cc3cccc(C(C)=O)c3)[C@H](Cc3ccccc3)[C@H](O)[C@H]2CCc2ccccc2)c1` displayed a peak concentration (Cmax) in data set [1] of 180 nM. For the same compound, the IC90 in the data set on MT2 stood at 49 nM. For the same compound, the inhibitory constant (Ki) in data set [2] is 0.91 nM.
Take `O=C1N(Cc2ccc3[nH]ncc3c2)[C@H](CCc2ccccc2)[C@@H](O)[C@@H](Cc2ccccc2)N1Cc1ccc2[nH]ncc2c1`: in data set [4], the highest level (Cmax) was 250 nM. In data set [2], this compound registered an inhibitory constant (Ki) of 0.02 nM.
Turning to `CC(=O)c1cccc(CN2C(=O)N(Cc3cccc(C(C)=O)c3)[C@H](Cc3ccccc3)[C@H](O)[C@@H](O)[C@H]2Cc2ccccc2)c1`, the Cmax in data set [3] is 500 nM.
As for `O=C1N(Cc2cccc(O)c2)[C@H](CCc2ccccc2)[C@@H](O)[C@@H](Cc2ccccc2)N1Cc1cccc(O)c1`, the IC90 in the data set on MT2 was found to be 115 nM. Further, the peak concentration (Cmax) in data set [3] came to 120 nM.
For the compound `Nc1cccc(CN2C(=O)N(Cc3cccc(N)c3)[C@H](Cc3ccccc3)[C@H](O)[C@H]2CCc2ccccc2)c1`, the peak level in data set [1] (Cmax) was 1000 nM. In the data set with MT2, this compound displayed an IC90 of 365 nM.
With `O=C1N(Cc2cccc(O)c2)[C@H]([C@@H](F)Cc2ccccc2)[C@@H](O)[C@@H](Cc2ccccc2)N1Cc1cccc(O)c1`, the 90% effect level in the data set on MT2 (IC90) was put at 2100 nM. For the same compound, in data set [2], the Ki was 12 nM. The compound also returned a Cmax in data set [3] of 250 nM.
Regarding `O=C1N(Cc2cccc(-c3cc[nH]n3)c2)[C@H](Cc2ccccc2)[C@H](O)[C@@H](O)[C@@H](Cc2ccccc2)N1Cc1cccc(-c2cc[nH]n2)c1`, the Cmax in data set [3] is 70 nM.
On the same count and under the same terms, as for `Nc1cccc(CN2C(=O)N(Cc3cccc(N)c3)[C@H](Cc3ccccc3)[C@H](O)[C@@H](O)[C@H]2Cc2ccccc2)c1` [MOZENAVIR], the figure is 2250 nM.
